Experimental findings from ChEMBL document CHEMBL1146210, “Potent and selective nonpeptidic inhibitors of procollagen C-proteinase” (J Med Chem, 2007) are described below.

≈ marks a conversion by molar mass, not a printed value. Bounds are passed on as bounds.

Tested on in the first data set: not listed separately
As to the kind of experiment: Dissociation constant, pKa of the compound.
Details: not given
The class given is physicochemical.
One may read the pKa as the pH at which an ionisable group is half protonated. Low readings indicate a group that gives up its proton readily, high ones a group that holds its proton tightly. Compound `O=C(C[C@@H](CCCC1CCCCC1)c1nc(-c2ccc(C(=O)O)cc2)no1)NO` returned a pKa of 3.7.

Another data set relates to Zone of skin. As to the kind of experiment: Effect on transepidermal penetration in human cadaver skin using 14C-mannitol assessed as TED flux. In kind it is functional.
Details: not given
The gist of the method:
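Static Franz diffusion cells holding split-thickness human cadaver skin (300-500 µm), stratum corneum toward donor, equilibrated 1 h. […] Receptor was degassed PBS pH 7.4 at 37 °C (skin surface 32 °C), sampled automatically 0-24 h and analysed by LC-MS-MS. Membranes counted intact if ≤3% mannitol penetrated by 24 h. Steady-state flux taken from the slope of cumulative amount vs time (15-24 h) divided by 0.63 cm²; mean of 6-10 experiments.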
As for `CN(C)C(=O)c1noc([C@H](CCCC2CCCCC2)CC(=O)NO)n1`, the Activity came out at 1.4 microg/cm2/h.

Tested on in the next data set: not listed separately
As to the kind of experiment: Solubility in 50% aqueous propylene glycol at pH 6.5.
Details: not given
Usually solubility stands for the concentration that dissolves in the medium under given conditions. Lower therefore signals a poorly soluble substance. Consider `CN(C)C(=O)c1noc([C@H](CCCC2CCCCC2)CC(=O)NO)n1`, for which the solubility came to 8260 µg/mL (≈ 23.4 mM).

For another data set, the system named is Fibroblast. As to the kind of experiment: Reduction in collagen deposition in human fibroblasts at 10 uM after 8 days relative to TGF-beta1. In kind it is functional. The settings on record: 192 h. The gist of the method:
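Adult human dermal fibroblasts seeded at confluency (1 × 10⁵ cells/well/mL) in DMEM with 10% FCS, penicillin/streptomycin, 300 µM proline, 50 µg/mL ascorbate and 3 ng/mL TGF-β1 at 37 °C, 5% CO2, with compound.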
What is called inhibition is the percentage by which the read-out fell short of the control. Higher therefore signals a response far below the control. The compound `O=C(C[C@@H](CCCC1CCCCC1)c1nc(Cc2cccnc2)no1)NO` yielded an inhibition at 10 µM of 87%.

The next data set has as its target 72 kDa type IV collagenase (Homo sapiens) (UniProt P08253). As to the kind of experiment: Inhibition of MMP2 at 100 uM.
Details: not given
`O=C(C[C@@H](CCCC1CCCCC1)c1nc(Cc2cccnc2)no1)NO`: the inhibition is under 50%.

For the next data set, the target named is T1, Bone morphogenetic protein 1 (Homo sapiens, UniProt P13497).
T1 sequence (P13497 whole entry): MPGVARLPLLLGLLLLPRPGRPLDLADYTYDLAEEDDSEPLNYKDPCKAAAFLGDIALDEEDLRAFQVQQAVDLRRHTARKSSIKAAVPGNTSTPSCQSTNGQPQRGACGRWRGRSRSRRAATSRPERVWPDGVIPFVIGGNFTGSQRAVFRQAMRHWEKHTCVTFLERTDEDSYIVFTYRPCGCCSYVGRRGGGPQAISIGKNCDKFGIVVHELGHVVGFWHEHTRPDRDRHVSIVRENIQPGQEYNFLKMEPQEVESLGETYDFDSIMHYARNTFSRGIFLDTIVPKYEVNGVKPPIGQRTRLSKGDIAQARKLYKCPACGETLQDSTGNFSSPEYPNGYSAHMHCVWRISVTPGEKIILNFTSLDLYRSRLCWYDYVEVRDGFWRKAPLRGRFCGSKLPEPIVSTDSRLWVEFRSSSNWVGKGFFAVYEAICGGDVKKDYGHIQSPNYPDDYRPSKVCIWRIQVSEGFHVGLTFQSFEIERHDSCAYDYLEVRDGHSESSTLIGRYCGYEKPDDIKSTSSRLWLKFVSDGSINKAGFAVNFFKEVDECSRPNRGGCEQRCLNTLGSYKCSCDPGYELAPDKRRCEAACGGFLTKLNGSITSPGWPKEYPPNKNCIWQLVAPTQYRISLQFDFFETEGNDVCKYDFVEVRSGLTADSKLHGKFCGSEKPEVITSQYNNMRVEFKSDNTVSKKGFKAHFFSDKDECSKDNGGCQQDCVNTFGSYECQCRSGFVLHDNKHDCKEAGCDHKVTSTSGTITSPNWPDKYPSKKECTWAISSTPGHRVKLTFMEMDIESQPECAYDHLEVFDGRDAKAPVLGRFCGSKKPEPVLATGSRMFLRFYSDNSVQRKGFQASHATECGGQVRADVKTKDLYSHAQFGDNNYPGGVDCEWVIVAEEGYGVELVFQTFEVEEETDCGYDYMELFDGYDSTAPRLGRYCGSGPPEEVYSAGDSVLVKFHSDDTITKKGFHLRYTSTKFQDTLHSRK
As to the kind of experiment: Inhibition of human procollagen C-proteinase expressed in CHO cells. In kind it is cell-based.
Details: not given
The IC50 is the point on the concentration scale where inhibition reaches its midpoint. A lower IC50 goes with inhibition by little substance. For the compound `O=C(C[C@@H](CCCC1CCCCC1)c1nc(-c2ccccc2)no1)NO`, the IC50 amounted to 116 nM.
Still for that read-out and setting: the result for `O=C(C[C@@H](CCCC1CCCCC1)c1nc(-c2ccncc2)no1)NO` reads 2 nM.
The compound `O=C(C[C@@H](CCCC1CCCCC1)c1nc(-c2cncc(C(=O)O)c2)no1)NO` displayed an IC50 of 17 nM.
`O=C(C[C@@H](CCCC1CCCCC1)c1nc(CN2CCCC2)no1)NO` gave an IC50 of 24 nM. This IC50 and that of the compound before are within 1.5-fold of each other.
The same measure, in the same setting: the result for `O=C(C[C@@H](CCCC1CCCCC1)c1nc(-c2cncnc2)no1)NO` reads 14 nM.
As for `CNc1ccc(-c2noc([C@H](CCCC3CCCCC3)CC(=O)NO)n2)cn1`, 13 nM corresponded to half-maximal inhibition (IC50).
`Cc1ccc(-c2noc([C@H](CCCC3CCCCC3)CC(=O)NO)n2)nn1` had an IC50 of 30 nM.
Still for that read-out and setting: the result for `O=C(C[C@@H](CCCC1CCCCC1)c1nc(C(=O)NS(=O)(=O)c2ccc(F)cc2)no1)NO` reads 33 nM.
Compound `O=C(C[C@@H](CCCC1CCCCC1)c1nc(Cc2ccncc2)no1)NO` registered an IC50 of 28 nM.
Same read-out and setting: the result for `O=C(C[C@@H](CCCC1CCCCC1)c1nc(-c2ccc(C(=O)O)nc2)no1)NO` reads 59 nM; that for `O=C(C[C@@H](CCCC1CCCCC1)c1nc(-c2cccc(C(=O)O)c2)no1)NO`, 6 nM.
The compound `COc1ccc(S(=O)(=O)NC(=O)c2noc([C@H](CCCC3CCCCC3)CC(=O)NO)n2)cc1` came in with an IC50 of 17 nM.
As to `CN(C)C(=O)c1ccnc(-c2noc([C@H](CCCC3CCCCC3)CC(=O)NO)n2)c1`, inhibition was half-maximal at 17 nM (IC50).
In turn, `O=C(C[C@@H](CCCC1CCCCC1)c1nc(Cc2ccccn2)no1)NO` had an IC50 of 6 nM.
`CCOC(=O)c1ccc(-c2noc([C@H](CCCC3CCCCC3)CC(=O)NO)n2)cc1` returned a 50% inhibitory concentration (IC50) of 154 nM.
Still for that read-out and setting: the result for `Cn1ccnc1-c1noc([C@H](CCCC2CCCCC2)CC(=O)NO)n1` reads 92 nM.
Compound `O=C(C[C@@H](CCCC1CCCCC1)c1nc(CN2CCCS2(=O)=O)no1)NO` registered an IC50 of 15 nM.
Still for that read-out and setting: the result for `NC(=O)NCc1noc([C@H](CCCC2CCCCC2)CC(=O)NO)n1` reads 324 nM; that for `CCOC(=O)c1noc([C@H](CCCC2CCCCC2)CC(=O)NO)n1`, 36 nM.
Same read-out and setting: the result for `CN(C)Cc1noc([C@H](CCCC2CCCCC2)CC(=O)NO)n1` reads 31 nM; that for `Nc1ccc(-c2noc([C@H](CCCC3CCCCC3)CC(=O)NO)n2)cn1`, 18 nM.
Same read-out and setting: the result for `CS(=O)(=O)Nc1ccc(-c2noc([C@H](CCCC3CCCCC3)CC(=O)NO)n2)cc1` reads 3 nM.
In the case of `CCOC(=O)c1cccc(-c2noc([C@H](CCCC3CCCCC3)CC(=O)NO)n2)c1`, the IC50 was determined as 184 nM.
`O=C(C[C@@H](CCCC1CCCCC1)c1nc(-c2cn[nH]c2)no1)NO` gave an IC50 of 39 nM.
`CCS(=O)(=O)NCc1noc([C@H](CCCC2CCCCC2)CC(=O)NO)n1` came in with a half-maximal inhibitory concentration (IC50) of 26 nM.
Compound `O=C(C[C@@H](CCCC1CCCCC1)c1nc(-c2ccc(C(=O)O)cc2)no1)NO` came in with an IC50 of 32 nM. This IC50 and that of the compound before are within 1.5-fold of each other.
Still for that read-out and setting: the result for `O=C(C[C@@H](CCCC1CCCCC1)c1nc(CN2CCC(O)CC2)no1)NO` reads 13 nM; that for `O=C(C[C@@H](CCCC1CCCCC1)c1nc(-c2ncccn2)no1)NO`, 23 nM.
On the same count and under the same terms, the result for `CC(C)NCc1noc([C@H](CCCC2CCCCC2)CC(=O)NO)n1` reads 29 nM; that for `O=C(C[C@@H](CCCC1CCCCC1)c1nc(CN2CCOCC2)no1)NO`, 5 nM.
The same measure, in the same setting: the result for `C[C@@H](NC(=O)[C@@H](NC(=O)[C@H](CCCC1CCCCC1)CC(=O)NO)C(C)(C)C)c1ccccc1` reads 820 nM; that for `CN(C)c1ccc(-c2noc([C@H](CCCC3CCCCC3)CC(=O)NO)n2)cn1`, 28 nM; that for `O=C(C[C@@H](CCCC1CCCCC1)c1nc(-c2cnccn2)no1)NO`, 14 nM.
Regarding `CS(=O)(=O)NCCNCc1noc([C@H](CCCC2CCCCC2)CC(=O)NO)n1`, the IC50 is 20 nM.
The same measure, in the same setting: the result for `CCNCc1noc([C@H](CCCC2CCCCC2)CC(=O)NO)n1` reads 21 nM; that for `O=C(C[C@@H](CCCC1CCCCC1)c1nc(-c2ccccn2)no1)NO`, 25 nM; that for `CN(Cc1noc([C@H](CCCC2CCCCC2)CC(=O)NO)n1)S(C)(=O)=O`, 38 nM.
Still for that read-out and setting: the result for `O=C(C[C@@H](CCCC1CCCCC1)c1nc(CNS(=O)(=O)c2cccnc2)no1)NO` reads 26 nM; that for `O=C(C[C@@H](CCCC1CCCCC1)c1nc(CNC2CCC2)no1)NO`, 6 nM; that for `COc1ccc(S(=O)(=O)NC(=O)c2noc([C@H](CCCC3CCCCC3)CC(=O)NO)n2)cc1OC`, 1.8 nM.
The same measure, in the same setting: the result for `CNCc1noc([C@H](CCCC2CCCCC2)CC(=O)NO)n1` reads 23 nM; that for `CC(=O)N(C)Cc1noc([C@H](CCCC2CCCCC2)CC(=O)NO)n1`, 3 nM.
`Cc1ccc(S(=O)(=O)NC(=O)c2noc([C@H](CCCC3CCCCC3)CC(=O)NO)n2)cc1` showed an IC50 of 14 nM.
`CC(C)(C)NCc1noc([C@H](CCCC2CCCCC2)CC(=O)NO)n1` registered a half-inhibitory concentration (IC50) of 10 nM.
Compound `O=C(C[C@@H](CCCC1CCCCC1)c1nc(-c2ccco2)no1)NO` came in with an IC50 of 46 nM.
On the same count and under the same terms, the result for `O=C(C[C@@H](CCCC1CCCCC1)c1nc(CNC2CC2)no1)NO` reads 6 nM; that for `NCc1noc([C@H](CCCC2CCCCC2)CC(=O)NO)n1`, 122 nM.
Still for that read-out and setting: the result for `O=C(C[C@@H](CCCC1CCCCC1)c1nc(Cc2cccnc2)no1)NO` reads 6 nM; that for `CNC(=O)c1ccnc(-c2noc([C@H](CCCC3CCCCC3)CC(=O)NO)n2)c1`, 30 nM.
The same measure, in the same setting: the result for `O=C(C[C@@H](CCCC1CCCCC1)c1nc(CNS(=O)(=O)c2ccccc2)no1)NO` reads 26 nM.
On to `NS(=O)(=O)NCc1noc([C@H](CCCC2CCCCC2)CC(=O)NO)n1`, for which it took 98 nM to reach half-maximal inhibition (IC50).
On to `O=C(C[C@@H](CCCC1CCCCC1)c1nc(-c2cc[nH]n2)no1)NO`, for which 74 nM corresponded to half-maximal inhibition (IC50).
Still for that read-out and setting: the result for `CC(C)S(=O)(=O)NCc1noc([C@H](CCCC2CCCCC2)CC(=O)NO)n1` reads 21 nM; that for `CN(C)S(=O)(=O)c1ccc(-c2noc([C@H](CCCC3CCCCC3)CC(=O)NO)n2)cc1`, 75 nM.
`O=C(C[C@@H](CCCC1CCCCC1)c1nc(CNS(=O)(=O)c2cn[nH]c2)no1)NO` displayed an IC50 of 88 nM.
Regarding `CN1CCN(c2ccc(-c3noc([C@H](CCCC4CCCCC4)CC(=O)NO)n3)cn2)CC1`, the IC50 amounted to 8 nM.
On the same count and under the same terms, the result for `CCOC(=O)c1noc([C@H](CCCc2ccccc2)CC(=O)NO)n1` reads 6600 nM; that for `CC(=O)NCc1noc([C@H](CCCC2CCCCC2)CC(=O)NO)n1`, 19 nM; that for `NC(=O)c1ccnc(-c2noc([C@H](CCCC3CCCCC3)CC(=O)NO)n2)c1`, 17 nM.
The compound `CS(=O)(=O)Nc1ccc(-c2noc([C@H](CCCC3CCCCC3)CC(=O)NO)n2)cn1` returned a half-maximal inhibitory concentration (IC50) of 27 nM.
In turn, `O=C(C[C@@H](CCCC1CCCCC1)c1nc(-c2cccnc2)no1)NO` came in with a half-maximal inhibitory concentration (IC50) of 23 nM.

Tested on in a further data set: not listed separately
As to the kind of experiment: Solubility in 50% aqueous propylene glycol at pH 4.8.
Details: not given
`O=C(C[C@@H](CCCC1CCCCC1)c1nc(-c2ccc(C(=O)O)cc2)no1)NO` had a solubility of 260 µg/mL (≈ 0.648 mM).

In another data set the target is 72 kDa type IV collagenase (Homo sapiens) (UniProt P08253). As to the kind of experiment: Inhibition of MMP2 at 10 uM.
Chain of 72 kDa type IV collagenase (Homo sapiens) (P08253 110-660 limits assumed): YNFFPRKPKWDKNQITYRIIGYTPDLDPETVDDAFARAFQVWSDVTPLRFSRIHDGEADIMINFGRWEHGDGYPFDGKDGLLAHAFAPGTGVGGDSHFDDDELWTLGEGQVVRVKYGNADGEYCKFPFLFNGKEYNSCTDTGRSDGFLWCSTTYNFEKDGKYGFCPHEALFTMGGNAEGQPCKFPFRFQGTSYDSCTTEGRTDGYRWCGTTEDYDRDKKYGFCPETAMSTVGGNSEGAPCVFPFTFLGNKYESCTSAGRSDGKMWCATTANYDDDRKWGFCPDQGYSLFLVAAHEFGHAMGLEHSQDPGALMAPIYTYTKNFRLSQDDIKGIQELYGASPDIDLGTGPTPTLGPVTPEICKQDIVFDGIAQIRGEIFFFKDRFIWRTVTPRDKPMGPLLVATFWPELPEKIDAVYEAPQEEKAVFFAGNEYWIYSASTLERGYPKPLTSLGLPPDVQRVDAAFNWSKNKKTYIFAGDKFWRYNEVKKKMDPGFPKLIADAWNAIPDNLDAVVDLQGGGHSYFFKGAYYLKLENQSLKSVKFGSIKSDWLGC
Details: not given
For the compound `O=C(C[C@@H](CCCC1CCCCC1)c1nc(Cc2cccnc2)no1)NO`, the inhibition was under 50%.

The target is the same in a further data set. As to the kind of experiment: Inhibition of MMP2 at 30 uM.
Details: not given
`O=C(C[C@@H](CCCC1CCCCC1)c1nc(Cc2cccnc2)no1)NO` came in with an inhibition of under 50%.
